Data set [1] addresses Glucagon-like peptide 1 receptor (Homo sapiens, UniProt P43220). Nature of the data set: Agonist activity at human GLP1 receptor expressed in HEK293 cells assessed as increase in cAMP level after 30 mins by HTRF method. Format: functional, cell-based. An outline of the steps: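 HEK293 cells stably expressing human GLP-1 receptor, thawed, suspended in DMEM with 20 mM HEPES, 2 mM L-Glu, 0.5% FBS, 1% pen-strep. Compounds dissolved in DMSO, diluted in assay buffer to 1 × 10−13–1 × 10−6 M final, 30 min at 37 °C in 5% CO2. cAMP read by HTRF. EC50 as means ± SD of three individual experiments, n = 3.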
On the technique in general: Changes in cAMP serve as a functional read-out for many G protein-coupled receptors.

The target in the next data set is Albumin (Homo sapiens, UniProt P02768). In words: Binding affinity to human serum albumin after 60 mins by ultrafiltration-based HPLC analysis. It counts as ADME. An outline of the steps: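 Peptide in PBS pH 7.4 (100 μg ml−1) mixed with HSA (10 mg ml−1 in PBS), incubated 60 min at 37 °C. Ultrafiltration through 30 kDa cutoff filter, 30 min at 3500 rpm. Free compound in filtrate by HPLC. Membrane adsorption checked (<4%). Repeated three times.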

The nature of data set [2]: Half life in Sprague-Dawley rat plasma at 0.5 mL by LC-MS/MS analysis. Format: ADME, cell-free. An outline of the steps: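 Plasma from male Sprague-Dawley rats (200–250 g). Peptide in PBS pH 7.4 added to initial 1000 ng ml−1 and incubated at 37 °C for 48 h. Samples at 2, 4, 8, 12, 24, 36, 48 h precipitated with acetonitrile containing 2% formic acid, centrifuged, analysed by LC-MS/MS in MRM mode. Degradation curves in triplicate.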

In data set [3] the test system is Mus musculus. In words: Antidiabetic activity in Kunming mouse assessed as reduction in blood glucose AUC at 25 nmol/kg, ip pretreated for 30 mins followed by glucose-challenge and measured after 15 to 120 mins by IPGTT. Format: functional, organism-based. An outline of the steps: (§1)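 Male Kunming mice (20–25 g, n = 6) fasted overnight. Peptide or saline 25 nmol kg−1 ip at −30 min, ip glucose 2 g kg−1 at 0 min. Tail-vein blood glucose by glucometer at −30, 0, 15, 30, 60 and 120 min. Glucose AUC0–120min calculated; means ± SD.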

Data set [4] concerns Mus musculus. Nature of the data set: Antidiabetic activity in Kunming mouse assessed as reduction in blood glucose level at 25 nmol/kg, ip pretreated for 30 mins followed by glucose-challenge and measured after 15 to 120 mins by IPGTT. It counts as functional, organism-based. An outline of the steps: as §1

Calls of active or inactive are those of the source. *1 amine or outer side, *2 acyl side, *3 side chain or, on linkers, in order; H or OH if unused. Where a SMILES comes first, the peptide text is derived from it. Side-chain parts run from the residue outwards. The star is where a group is joined. Mycophenolyl = COc1c(C)c2c(c(O)c1C/C=C(\C)CCC(=O)*)C(=O)OC2; γGlu = O=C(O)[C@H](CCC(=O)[*:2])N[*:1]; 12Ado = NCCCCCCCCCCCC(=O)O; Ahx = NCCCCCC(=O)O

Sequence of Glucagon-like peptide 1 receptor (P43220 whole entry): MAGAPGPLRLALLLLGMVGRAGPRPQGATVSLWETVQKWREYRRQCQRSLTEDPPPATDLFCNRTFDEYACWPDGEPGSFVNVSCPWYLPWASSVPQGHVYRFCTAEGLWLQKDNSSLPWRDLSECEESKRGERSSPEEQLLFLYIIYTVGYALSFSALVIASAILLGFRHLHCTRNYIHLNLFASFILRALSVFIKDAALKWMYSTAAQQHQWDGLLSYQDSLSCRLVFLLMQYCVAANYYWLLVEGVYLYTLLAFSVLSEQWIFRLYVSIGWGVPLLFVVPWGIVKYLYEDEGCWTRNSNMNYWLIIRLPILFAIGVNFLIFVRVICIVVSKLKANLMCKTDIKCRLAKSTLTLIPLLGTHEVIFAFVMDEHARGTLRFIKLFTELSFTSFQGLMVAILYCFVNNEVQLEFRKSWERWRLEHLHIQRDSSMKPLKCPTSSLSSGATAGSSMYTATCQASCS
Sequence of Albumin (P02768 whole entry): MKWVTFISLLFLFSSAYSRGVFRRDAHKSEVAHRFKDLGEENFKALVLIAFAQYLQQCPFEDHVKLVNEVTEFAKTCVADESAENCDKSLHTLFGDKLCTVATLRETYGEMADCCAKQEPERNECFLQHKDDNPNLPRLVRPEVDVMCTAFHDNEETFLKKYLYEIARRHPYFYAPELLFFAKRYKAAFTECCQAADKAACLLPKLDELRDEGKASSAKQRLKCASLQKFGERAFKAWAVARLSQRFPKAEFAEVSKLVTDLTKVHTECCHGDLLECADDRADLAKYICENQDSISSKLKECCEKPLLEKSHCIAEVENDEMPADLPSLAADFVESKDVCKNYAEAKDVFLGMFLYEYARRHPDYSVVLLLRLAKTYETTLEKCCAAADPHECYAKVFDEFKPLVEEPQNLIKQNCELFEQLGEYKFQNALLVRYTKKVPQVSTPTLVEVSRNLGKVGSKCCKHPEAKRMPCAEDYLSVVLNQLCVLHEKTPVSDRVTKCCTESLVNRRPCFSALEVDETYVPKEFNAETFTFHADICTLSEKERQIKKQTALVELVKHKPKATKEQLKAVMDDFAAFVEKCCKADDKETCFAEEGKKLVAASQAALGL

Consider `CC[C@H](C)[C@H](NC(=O)[C@H](CC(C)C)NC(=O)[C@H](Cc1c[nH]c2ccccc12)NC(=O)[C@H](CCC(=O)O)NC(=O)[C@@H](NC(=O)[C@H](Cc1ccccc1)NC(=O)[C@H](CCC(=O)O)NC(=O)[C@H](CCCCNC(=O)CC[C@H](NC(=O)CCCCCCCCCCCNC(=O)CC/C(C)=C/Cc1c(O)c2c(c(C)c1OC)COC2=O)C(=O)O)NC(=O)[C@H](C)NC(=O)[C@H](C)NC(=O)[C@H](CCC(=O)O)NC(=O)[C@H](CCC(=O)O)NC(=O)[C@H](CCC(=O)O)NC(=O)[C@H](CC(C)C)NC(=O)[C@H](Cc1ccc(O)cc1)NC(=O)[C@H](CCC(=O)O)NC(=O)[C@@H](NC(=O)[C@@H](NC(=O)[C@H](CC(=O)O)NC(=O)[C@H](CC(N)=O)NC(=O)[C@@H](NC(=O)[C@H](Cc1ccc(O)cc1)NC(=O)[C@@H](NC(=O)CNC(=O)[C@H](CCC(=O)O)NC(=O)CNC(=O)[C@@H](N)Cc1cnc[nH]1)[C@@H](C)O)[C@@H](C)O)C(C)C)[C@@H](C)O)[C@@H](C)CC)C(=O)N[C@@H](CCCCN)C(=O)NCC(=O)N[C@@H](CCCCN)C(=O)O` (H-HGEGTYTNDVTEYLEEEAAK([γGlu-12Ado-Mycophenolyl])EFIEWLIKGK-OH), for which, in data set [1], the EC50 (usually the concentration needed to bring the measured effect to its halfway point) was found to be 7.3 nM. Same read-out and setting: for `CC[C@H](C)[C@H](NC(=O)[C@H](CC(C)C)NC(=O)[C@H](Cc1c[nH]c2ccccc12)NC(=O)[C@H](CCC(=O)O)NC(=O)[C@@H](NC(=O)[C@H](Cc1ccccc1)NC(=O)[C@H](CCC(=O)O)NC(=O)[C@H](CCCCNC(=O)CC[C@H](NC(=O)CCCCCNC(=O)CC/C(C)=C/Cc1c(O)c2c(c(C)c1OC)COC2=O)C(=O)O)NC(=O)[C@H](C)NC(=O)[C@H](C)NC(=O)[C@H](CCC(=O)O)NC(=O)[C@H](CCC(=O)O)NC(=O)[C@H](CCC(=O)O)NC(=O)[C@H](CC(C)C)NC(=O)[C@H](Cc1ccc(O)cc1)NC(=O)[C@H](CCC(=O)O)NC(=O)[C@@H](NC(=O)[C@@H](NC(=O)[C@H](CC(=O)O)NC(=O)[C@H](CC(N)=O)NC(=O)[C@@H](NC(=O)[C@H](Cc1ccc(O)cc1)NC(=O)[C@@H](NC(=O)CNC(=O)[C@H](CCC(=O)O)NC(=O)CNC(=O)[C@@H](N)Cc1cnc[nH]1)[C@@H](C)O)[C@@H](C)O)C(C)C)[C@@H](C)O)[C@@H](C)CC)C(=O)N[C@@H](CCCCN)C(=O)NCC(=O)N[C@@H](CCCCN)C(=O)O` (H-HGEGTYTNDVTEYLEEEAAK([γGlu-Ahx-Mycophenolyl])EFIEWLIKGK-OH) the value was 6.9 nM.

`CC[C@H](C)[C@H](NC(=O)[C@H](CC(C)C)NC(=O)[C@H](Cc1c[nH]c2ccccc12)NC(=O)[C@H](CCC(=O)O)NC(=O)[C@@H](NC(=O)[C@H](Cc1ccccc1)NC(=O)[C@H](CCC(=O)O)NC(=O)[C@H](CCCCNC(=O)CC[C@H](NC(=O)CCCCCNC(=O)CC/C(C)=C/Cc1c(O)c2c(c(C)c1OC)COC2=O)C(=O)O)NC(=O)[C@H](C)NC(=O)[C@H](C)NC(=O)[C@H](CCC(=O)O)NC(=O)[C@H](CCC(=O)O)NC(=O)[C@H](CCC(=O)O)NC(=O)[C@H](CC(C)C)NC(=O)[C@H](Cc1ccc(O)cc1)NC(=O)[C@H](CCC(=O)O)NC(=O)[C@@H](NC(=O)[C@@H](NC(=O)[C@H](CC(=O)O)NC(=O)[C@H](CC(N)=O)NC(=O)[C@@H](NC(=O)[C@H](Cc1ccc(O)cc1)NC(=O)[C@@H](NC(=O)CNC(=O)[C@H](CCC(=O)O)NC(=O)CNC(=O)[C@@H](N)Cc1cnc[nH]1)[C@@H](C)O)[C@@H](C)O)C(C)C)[C@@H](C)O)[C@@H](C)CC)C(=O)N[C@@H](CCCCN)C(=O)NCC(=O)N[C@@H](CCCCN)C(=O)N1CCC[C@H]1C(=O)N[C@@H](CO)C(=O)N[C@@H](CO)C(=O)NCC(=O)N[C@@H](C)C(=O)N1CCC[C@H]1C(=O)N1CCC[C@H]1C(=O)N1CCC[C@H]1C(=O)N[C@@H](CO)C(=O)O` (H-HGEGTYTNDVTEYLEEEAAK([γGlu-Ahx-Mycophenolyl])EFIEWLIKGKPSSGAPPPS-OH): on Albumin (human serum albumin, read-out: PB (converted)), the fraction unbound at 1 h is 0.351. Further, in data set [2] (Sprague-Dawley), the half-life (commonly the time in which the quantity being followed falls by half) is 19.3 h. For the same compound, the result in the data set with Mus musculus [3] and with Mus musculus [4] was Active. Besides, in data set [1], the EC50 came to 4.1 nM. Take `CC[C@H](C)[C@H](NC(=O)[C@H](CC(C)C)NC(=O)[C@H](Cc1c[nH]c2ccccc12)NC(=O)[C@H](CCC(=O)O)NC(=O)[C@@H](NC(=O)[C@H](Cc1ccccc1)NC(=O)[C@H](CCC(=O)O)NC(=O)[C@H](CCCCN)NC(=O)[C@H](C)NC(=O)[C@H](C)NC(=O)[C@H](CCC(=O)O)NC(=O)[C@H](CCC(=O)O)NC(=O)[C@H](CCC(=O)O)NC(=O)[C@H](CC(C)C)NC(=O)[C@H](Cc1ccc(O)cc1)NC(=O)[C@H](CCC(=O)O)NC(=O)[C@@H](NC(=O)[C@@H](NC(=O)[C@H](CC(=O)O)NC(=O)[C@H](CC(N)=O)NC(=O)[C@@H](NC(=O)[C@H](Cc1ccc(O)cc1)NC(=O)[C@@H](NC(=O)CNC(=O)[C@H](CCC(=O)O)NC(=O)CNC(=O)[C@@H](N)Cc1cnc[nH]1)[C@@H](C)O)[C@@H](C)O)C(C)C)[C@@H](C)O)[C@@H](C)CC)C(=O)N[C@@H](CCCCNC(=O)CC[C@H](NC(=O)CCCCCCCCCCCNC(=O)CC/C(C)=C/Cc1c(O)c2c(c(C)c1OC)COC2=O)C(=O)O)C(=O)NCC(=O)N[C@@H](CCCCN)C(=O)O` (H-HGEGTYTNDVTEYLEEEAAKEFIEWLIK([γGlu-12Ado-Mycophenolyl])GK-OH): in data set [1], the half-maximal effective concentration (EC50) stood at 16.3 nM. `CC[C@H](C)[C@H](NC(=O)[C@H](CC(C)C)NC(=O)[C@H](Cc1c[nH]c2ccccc12)NC(=O)[C@H](CCC(=O)O)NC(=O)[C@@H](NC(=O)[C@H](Cc1ccccc1)NC(=O)[C@H](CCC(=O)O)NC(=O)[C@H](CCCCN)NC(=O)[C@H](C)NC(=O)[C@H](C)NC(=O)[C@H](CCC(=O)O)NC(=O)[C@H](CCC(=O)O)NC(=O)[C@H](CCC(=O)O)NC(=O)[C@H](CC(C)C)NC(=O)[C@H](Cc1ccc(O)cc1)NC(=O)[C@H](CCC(=O)O)NC(=O)[C@@H](NC(=O)[C@@H](NC(=O)[C@H](CC(=O)O)NC(=O)[C@H](CC(N)=O)NC(=O)[C@@H](NC(=O)[C@H](Cc1ccc(O)cc1)NC(=O)[C@@H](NC(=O)CNC(=O)[C@H](CCC(=O)O)NC(=O)CNC(=O)[C@@H](N)Cc1cnc[nH]1)[C@@H](C)O)[C@@H](C)O)C(C)C)[C@@H](C)O)[C@@H](C)CC)C(=O)N[C@@H](CCCCNC(=O)CC[C@H](NC(=O)CCCCCNC(=O)CC/C(C)=C/Cc1c(O)c2c(c(C)c1OC)COC2=O)C(=O)O)C(=O)NCC(=O)N[C@@H](CCCCN)C(=O)O` (H-HGEGTYTNDVTEYLEEEAAKEFIEWLIK([γGlu-Ahx-Mycophenolyl])GK-OH): the EC50 in data set [1] turned out to be 11.8 nM. With `CC[C@H](C)[C@H](NC(=O)[C@H](CC(C)C)NC(=O)[C@H](Cc1c[nH]c2ccccc12)NC(=O)[C@H](CCC(=O)O)NC(=O)[C@@H](NC(=O)[C@H](Cc1ccccc1)NC(=O)[C@H](CCC(=O)O)NC(=O)[C@H](CCCCN)NC(=O)[C@H](C)NC(=O)[C@H](C)NC(=O)[C@H](CCC(=O)O)NC(=O)[C@H](CCC(=O)O)NC(=O)[C@H](CCC(=O)O)NC(=O)[C@H](CC(C)C)NC(=O)[C@H](Cc1ccc(O)cc1)NC(=O)[C@H](CCC(=O)O)NC(=O)[C@@H](NC(=O)[C@@H](NC(=O)[C@H](CC(=O)O)NC(=O)[C@H](CC(N)=O)NC(=O)[C@@H](NC(=O)[C@H](Cc1ccc(O)cc1)NC(=O)[C@@H](NC(=O)CNC(=O)[C@H](CCC(=O)O)NC(=O)CNC(=O)[C@@H](N)Cc1cnc[nH]1)[C@@H](C)O)[C@@H](C)O)C(C)C)[C@@H](C)O)[C@@H](C)CC)C(=O)N[C@@H](CCCCN)C(=O)NCC(=O)N[C@@H](CCCCNC(=O)CC[C@H](NC(=O)CCCCCCCCCCCNC(=O)CC/C(C)=C/Cc1c(O)c2c(c(C)c1OC)COC2=O)C(=O)O)C(=O)O` (H-HGEGTYTNDVTEYLEEEAAKEFIEWLIKGK([γGlu-12Ado-Mycophenolyl])-OH), the EC50 in data set [1] was found to be 23.5 nM. Still for that read-out and setting: in the case of `CC[C@H](C)[C@H](NC(=O)[C@H](CC(C)C)NC(=O)[C@H](Cc1c[nH]c2ccccc12)NC(=O)[C@H](CCC(=O)O)NC(=O)[C@@H](NC(=O)[C@H](Cc1ccccc1)NC(=O)[C@H](CCC(=O)O)NC(=O)[C@H](CCCCN)NC(=O)[C@H](C)NC(=O)[C@H](C)NC(=O)[C@H](CCC(=O)O)NC(=O)[C@H](CCC(=O)O)NC(=O)[C@H](CCC(=O)O)NC(=O)[C@H](CC(C)C)NC(=O)[C@H](Cc1ccc(O)cc1)NC(=O)[C@H](CCC(=O)O)NC(=O)[C@@H](NC(=O)[C@@H](NC(=O)[C@H](CC(=O)O)NC(=O)[C@H](CC(N)=O)NC(=O)[C@@H](NC(=O)[C@H](Cc1ccc(O)cc1)NC(=O)[C@@H](NC(=O)CNC(=O)[C@H](CCC(=O)O)NC(=O)CNC(=O)[C@@H](N)Cc1cnc[nH]1)[C@@H](C)O)[C@@H](C)O)C(C)C)[C@@H](C)O)[C@@H](C)CC)C(=O)N[C@@H](CCCCN)C(=O)NCC(=O)N[C@@H](CCCCNC(=O)CC[C@H](NC(=O)CCCCCNC(=O)CC/C(C)=C/Cc1c(O)c2c(c(C)c1OC)COC2=O)C(=O)O)C(=O)O` (H-HGEGTYTNDVTEYLEEEAAKEFIEWLIKGK([γGlu-Ahx-Mycophenolyl])-OH) it was 16.8 nM; in that of H-HGEGTYTNDVTEYLEEEAAKEFIEWLIKGK-OH, 5.4 nM.

For SEMAGLUTIDE, the PB on Albumin (isolated protein, 1 h) is given as 97.8%. This compound also showed a t1/2 in data set [2] greater than 48 h.

For the origin of these results see ChEMBL document CHEMBL4257467, “Synthesis and pharmaceutical characterization of site specific mycophenolic acid-modified Xenopus glucagon-like peptide-1 analogs” (Medchemcomm, 2018).
